pEC50: −log10 of the molar value.
Experiments:
[1] = Cytotoxicity against mock-infected human MT4 cells after 96 hrs by MTT assay; assay type: cell-based
In short: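 Exponentially growing MT-4 cells were seeded at 1 × 10^5 cells/mL in RPMI-1640 with 10% FBS and held at 37 °C, 5% CO2 with serial compound dilutions. Viability was read by MTT after 96 h. CC50 from linear regression against untreated controls.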

[2] = system: Human immunodeficiency virus 1; assay: Antiviral activity against HIV1 infected in human MT4 cells assessed as inhibition of virus-induced cytopathogenicity after 4 days by MTT assay; assay type: functional, organism-based; settings: Human immunodeficiency virus 1, MT4, 96 h
In short: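 MT-4 cells (1 × 10^4/well in RPMI) were infected acutely with HIV-1 IIIB, 100 CCID50 (m.o.i. 0.01), with serial dilutions from 100 µM, 1:5. After 4 days at 37 °C, protection from virus-induced cytopathogenicity was read by MTT. EC50 came from linear regression against untreated controls.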

[3] = Cytotoxicity against mock-infected MDBK cells after 48 to 96 hrs by MTT assay; assay type: cell-based, Bos taurus; settings: cattle
In short: (§1)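 Mock-infected MDBK (6 × 10^5 cells/mL; MEM-E, 10% horse serum, 1 mM pyruvate) or BHK (1 × 10^6 cells/mL; MEM-E, 10% FBS) cells were incubated at 37 °C, 5% CO2 with serial dilutions from 100 µM, 1:5. Viability by MTT after 48–96 h. CC50 from linear regression against untreated controls.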

[4] = system: Bovine viral diarrhea virus 1; assay: Antiviral activity against Bovine viral diarrhea virus infected in MDBK cells assessed as inhibition of virus-induced cytopathogenicity after 3 to 4 days by MTT assay; assay type: functional, organism-based; settings: Bovine viral diarrhea virus isolates and strains
[5] = Cytotoxicity against mock-infected BHK21 cells after 48 to 96 hrs by MTT assay; assay type: functional; settings: Mesocricetus auratus, BHK-21; in short: as §1
Yellow fever virus = assay: Antiviral activity against Yellow fever virus infected in BHK21 cells assessed as inhibition of virus-induced cytopathogenicity after 3 to 4 days by MTT assay; assay type: functional, organism-based; settings: BHK-21
Reovirus sp. = assay: Antiviral activity against Reovirus type-1 infected in BHK21 cells assessed as inhibition of virus-induced cytopathogenicity after 3 to 4 days by MTT assay; assay type: functional, organism-based; settings: BHK-21
[6] = Cytotoxicity against mock-infected african green monkey Vero 76 cells after 48 to 96 hrs by MTT assay; assay type: cell-based; settings: chlorocebus sabaeus, mock-infected Vero 76 cells
Coxsackievirus B5 = assay: Antiviral activity against Coxsackievirus B5 infected in african green monkey Vero 76 cells assessed as reduction in plaque number after 3 days by plaque reduction assay; assay type: functional, organism-based; settings: Enterovirus B, 72 h
Poliovirus 1 = assay: Antiviral activity against Poliovirus type 1 Sabin strain infected in african green monkey Vero 76 cells assessed as reduction in plaque number after 2 days by plaque reduction assay; assay type: functional, organism-based; settings: Enterovirus C, 48 h
[7] = system: Respiratory syncytial virus; assay: Antiviral activity against Respiratory syncytial virus infected in african green monkey Vero 76 cells assessed as reduction in plaque number after 5 days by plaque reduction assay; assay type: functional, organism-based; settings: human respiratory syncytial virus, 120 h
[8] = system: Vesicular stomatitis virus; assay: Antiviral activity against Vesicular stomatitis virus infected in african green monkey Vero 76 cells assessed as reduction in plaque number after 2 days by plaque reduction assay; assay type: functional, organism-based; settings: 48 h
Vaccinia virus = assay: Antiviral activity against Vaccinia Virus infected in african green monkey Vero 76 cells assessed as reduction in plaque number after 3 days by plaque reduction assay; assay type: functional, organism-based; settings: Orthopoxvirus vaccinia, 72 h
Human alphaherpesvirus 1 = assay: Antiviral activity against HSV1 infected in african green monkey Vero 76 cells assessed as reduction in plaque number after 3 days by plaque reduction assay; assay type: functional, organism-based; settings: Human alphaherpesvirus 1, Vero, 72 h
[9] = Selectivity index, ratio of CC50 for african green monkey Vero 76 cells to EC50 for Respiratory syncytial virus; assay type: toxicity, cell-based; settings: read-out: Ratio CC50/EC50
In short: (§2)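 Mock-infected Vero-76 cells were tested in parallel on the same 24-well plates as the plaque assays (seeding 4 × 10^5 cells/mL, D-MEM with FBS), with serial compound dilutions at 37 °C, 5% CO2. Viability was read after 48–96 h by crystal violet staining. CC50 by linear regression; selectivity index = Vero-76 CC50/EC50 for CVB-5 or RSV.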

[10] = Selectivity index, ratio of CC50 for african green monkey Vero 76 cells to EC50 for Coxsackievirus B5; assay type: toxicity, cell-based; settings: read-out: Ratio CC50/EC50; in short: as §2

Row | SMILES | CC50 at 96 h [1] [µM] | pEC50 [2] | CC50 [3] [µM] | pEC50 [4] | CC50 [5] [µM] | pEC50 (Yellow fever virus) | pEC50 (Reovirus sp.) | CC50 [6] [µM] | pEC50 (Coxsackievirus B5) | pEC50 (Poliovirus 1) | pEC50 [7] | pEC50 [8] | pEC50 (Vaccinia virus) | pEC50 (Human alphaherpesvirus 1) | selectivity ratio [9] | selectivity ratio [10]
1 | c1ccc(Cn2c(-c3ccccc3)nc3ccccc32)cc1 | 47 | < 4.00 | 54 | < 4.00 | 36 | < 4.00 | < 4.00 | 87 | < 4.00 | < 4.00 | 4.60 | < 4.00 | < 4.00 | < 4.00 | 3.48 | –
2 | Cc1ccc2nc(-c3ccc(F)cc3)n([C@H]3CCCN4CCCC[C@H]34)c2c1 | > 100 | < 4.00 | > 100 | < 4.00 | > 100 | < 4.00 | < 4.00 | > 100 | 4.10 | < 4.00 | 4.20 | < 4.00 | < 4.00 | < 4.00 | > 1.59 | > 1.25
3 | Clc1ccc2nc(-c3ccccc3)n([C@H]3CCCN4CCCC[C@H]34)c2c1 | 56 | < 4.00 | 86 | 4.10 | 48 | < 4.00 | < 4.00 | 90 | 4.85 | < 4.00 | 4.35 | < 4.00 | < 4.00 | < 4.00 | 2 | 6.43
4 | c1ccc2c(c1)Cn1c(nc3ccccc31)-c1ccccc1-2 | 44 | < 4.00 | 23 | < 4.00 | 20 | < 4.00 | < 4.00 | 80 | < 4.00 | < 4.00 | 5.05 | < 4.00 | < 4.00 | < 4.00 | 8.89 | –
5 | Clc1ccc(Cc2nc3cc(Cl)c(Cl)cc3n2C[C@@H]2CCCN3CCCC[C@H]23)cc1Cl | 9 | < 4.00 | 46 | < 4.00 | 52 | < 4.00 | < 4.00 | > 100 | 5.05 | < 4.00 | 4.92 | < 4.00 | < 4.00 | < 4.00 | > 8.33 | > 11.1
6 | Clc1cc2nc(Cc3ccc(Br)cc3)n(C[C@@H]3CCCN4CCCC[C@H]34)c2cc1Cl | 12 | < 4.00 | 58 | < 4.00 | 70 | < 4.00 | < 4.00 | > 100 | 4.30 | < 4.00 | 5.05 | < 4.00 | < 4.00 | < 4.00 | > 11.1 | > 2
7 | Nc1ccc(Cc2nc3cc(C(F)(F)F)ccc3[nH]2)cc1 | > 100 | < 4.00 | > 100 | < 4.00 | > 100 | < 4.00 | < 4.00 | > 100 | 4.96 | < 4.00 | < 4.00 | < 4.00 | < 4.00 | < 4.00 | – | > 9.09
8 | COc1ccc(Cc2nc3cc(Cl)c(Cl)cc3[nH]2)cc1 | 29 | < 4.00 | 17 | < 4.00 | 19 | < 4.00 | < 4.00 | > 100 | < 4.00 | < 4.00 | 5.30 | < 4.00 | < 4.00 | < 4.00 | ≥ 20 | –

— ChEMBL document CHEMBL3351523 (Bioorg Med Chem, 2014)
